pIC50: −log10 of the molar value.
Experiments:
[1] = Stability of the compound in DMSO; assay type: physicochemical
[2] = Stability of the compound in DMEM at 200 uM incubated for 5 to 30 mins in presence of 10% FBS by HPLC analysis; conditions: time min 5-30
Procedure, shortened: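 Compound at 200 μM incubated in DMEM with 10% FBS at 37 °C; aliquots withdrawn at various time points and analysed by HPLC, peaks assigned by comparison with authentic reference samples.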

[3] = Inhibition of CREB (unknown origin) expressed in HEK293T cells transfected with pCRE-RLuc assessed as inhibition of forskolin-induced CREB transcription activity by luciferase reporter gene assay; assay type: cell-based; conditions: Homo sapiens, HEK-293T
Procedure, shortened: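 HEK293T cells transiently transfected with pCRE-RLuc (Renilla luciferase under CREB control), treated with graded compound concentrations, then stimulated with forskolin to raise CREB phosphorylation; luciferase signal read. IC50 = concentration halving reporter transcription; mean ± SD of at least two experiments in triplicate. Prodrug stocks in DMF, parent in DMSO.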

MDA-MB-231 = test: Antiproliferative activity against human MDA-MB-231 cells assessed as inhibition of cell growth incubated for 72 hrs by MTT assay; assay type: functional
Procedure, shortened: (§1)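 MTT viability read-out after 72 h exposure of TNBC cells to increasing compound concentrations. GI50 = concentration giving 50% growth inhibition; mean ± SD from at least two independent experiments run in duplicate. Stocks of the ester prodrugs prepared in DMF, parent compound stocks in DMSO.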

MDA-MB-468 = test: Antiproliferative activity against human MDA-MB-468 cells assessed as inhibition of cell growth incubated for 72 hrs by MTT assay; assay type: functional; procedure, shortened: as §1
[4] = Ratio of GI50 for human MDA-MB-231 cells to GI50 for human MDA-MB-468 cells assessed as cell growth inhibition measured after 72 hrs by MTT assay; assay type: functional
[5] = Aqueous solubility of the compound in distilled de-ionized water; assay type: physicochemical

| SMILES | Stabilty [1] | Stability [2] | pIC50 [3] | GI50 (MDA-MB-231) [nM] | GI50 (MDA-MB-468) [nM] | Ratio IC50 [4] | solubility [5] [mg/mL] |
| --- | --- | --- | --- | --- | --- | --- | --- |
| Cl.Cl.NCCCOc1cc2ccccc2cc1C(=O)Nc1ccc(Cl)cc1OC(=O)c1cc2ccccc2cc1OCCN | Unstable | Unstable | 6.60 | 670 | 32 | 10 | > 100 |
| Cl.NCCCOc1cc2ccccc2cc1C(=O)NCCOc1cc2ccccc2cc1C(=O)Nc1ccc(Cl)cc1O |  |  |  |  |  |  | < 0.5 |
| NCCCOc1cc2ccccc2cc1C(=O)Oc1cc(Cl)ccc1NC(=O)c1cc2ccccc2cc1OCCN | Unstable |  | 6.59 | 540 | 45 | 10 |  |

— ChEMBL document CHEMBL4699454, “Mechanistic insights into the activation of ester prodrugs of 666-15” (Bioorg Med Chem Lett, 2020)
